Laboratory results published in ChEMBL document CHEMBL1124799, “1,4-bis(3-oxo-2,3-dihydropyridazin-6-yl)benzene analogues: potent phosphodiesterase inhibitors and inodilators” (1990).

What was measured:
[1] = test system: Phosphodiesterase 3 (Felis catus); assay: Inhibition of phosphodiesterase 3 enzyme activity by 50%
Felis catus [2] = assay: The dose required to cause 50% increase in the contractility and inotropic activity as dLVP/dt(max) in anesthetized cat; type: functional
Method in brief: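 Pentobarbitone-anesthetized cats (60 mg/kg ip), given pempidine 5 mg/kg and then propranolol 1 mg/kg iv plus 3–4 mg/kg sc. Cats responding to isoprenaline 0.01–0.1 μg/kg iv with less than a 100% contractility rise were rejected. Test compound given as an iv bolus, with dLVP/dt(max) as the read-out. ED50 is the dose giving a 50% rise over control, from dose-response curves, mean of ≥2 experiments. Duration was scored by the time for dLVP/dt to return to control.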

Felis catus [3] = assay: ED15 is the dose producing 15% decrease in autoperfused hindquarters perfusion pressure in anesthetized cat; type: functional
Method in brief: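 Anesthetized cats (either sex, 1.9–2.5 kg; pentobarbitone 60 mg/kg ip), ganglion-blocked with pempidine 5 mg/kg, then β-blocked with propranolol 1 mg/kg iv plus 3–4 mg/kg sc, heparinized 500 units/kg iv. Hindquarters autoperfused via the descending aorta. Test compound given as an iv bolus. ED15 taken as the dose lowering perfusion pressure by 15%, from dose-response curves, mean of ≥2 experiments.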

[4] = test system: Phosphodiesterase 3 (Felis catus); assay: Inhibition of Phosphodiesterase 3

| Compound | IC50 [1] | IC50 [4] | ED50 (Felis catus [2]) | ED15 (Felis catus [3]) |
| --- | --- | --- | --- | --- |
| Oc1ccc(-c2ccc(-c3ccc(-c4ccc(O)nn4)cc3)cc2)nn1 | > 100 µM | – | – | – |
| Oc1ccc(-c2ccc(-c3ccc(O)nn3)s2)nn1 | 0.49 µM | – | 0.73 µmol/kg | 0.38 µM/kg |
| CC(=O)Nc1ccc(C2=NNC(=O)CC2C)cc1 (configuration not stated) | – | – | 0.03 µmol/kg | 0.08 µM/kg |
| O=C1CCC(c2ccc(-n3ccnc3)cc2)=NN1 [IMAZODAN] | – | – | 0.64 µmol/kg | 0.42 µM/kg |
| Oc1ccc(-c2cccc(-c3ccc(O)nn3)c2)nn1 | 3.9 µM | – | – | 3.23 µM/kg |
| Oc1ccc(-c2ccc(-c3ccc(O)nn3)cc2)nn1 | 0.33 µM | – | 0.04 µmol/kg | 0.06 µM/kg |
| CC1SC(=O)NN=C1c1ccc(C2=NNC(=O)SC2C)cc1 (configuration not stated) | – | 0.08 µM | 0.13 µmol/kg | 0.09 µM/kg |
| O=C1CCC(c2ccc(C3=NNC(=O)CC3)cc2)=NN1 | 0.64 µM | – | 0.55 µmol/kg | 0.12 µM/kg |
| CC(=O)Nc1ccc(-c2ccc(O)nn2)cc1 | 6.38 µM | – | – | – |
| Cc1cc(O)nnc1-c1ccc(-c2nnc(O)cc2C)cc1 | 37.5 µM | – | – | – |
| CC1CC(O)=NN=C1c1ccc(-n2ccnc2)cc1 (configuration not stated) [CI-930] | – | – | 0.18 µmol/kg | 0.09 µM/kg |

Continued, in another order:

| IC50 [1] | IC50 [4] | Compound | ED50 (Felis catus [2]) | ED15 (Felis catus [3]) |
| --- | --- | --- | --- | --- |
| 0.07 µM | – | CC1CC(=O)NN=C1c1ccc(-c2ccc(O)nn2)cc1 (configuration not stated) | 0.02 µmol/kg | 0.01 µM/kg |
| 61.7 µM | – | Nc1ccc(C2=NNC(=O)CC2)cc1 | 4.43 µmol/kg | 1.4 µM/kg |
| 7.13 µM | – | CC(=O)Nc1ccc(C2=NNC(=O)CC2)cc1 | 0.19 µmol/kg | 0.2 µM/kg |
| 22.8 µM | – | Nc1ccc(-c2ccc(O)nn2)cc1 | – | – |
| 0.11 µM | – | CC1CC(=O)NN=C1c1ccc(C2=NNC(=O)CC2C)cc1 (configuration not stated) | 0.06 µmol/kg | 0.04 µM/kg |
| 2.23 µM | – | CC1CC(=O)NN=C1c1ccc(C(N)=O)cc1 (configuration not stated) | 0.07 µmol/kg | 0.1 µM/kg |
| 37 µM | – | CC1CC(=O)NN=C1c1ccc(N)cc1 (configuration not stated) | 1.7 µmol/kg | 0.5 µM/kg |
